# Test system: HEK-293T
# Assay: Multiplex assay against HEK293T
# Assay type: toxicity, cell-based
# Conditions: human
# Summary of the method: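 At seeding, live cells were stained with Hoechst33342, BioTracker Green Microtubule Cytoskeleton Dye, MitoTracker Red and Annexin V Alexa Fluor 680. After compound addition they were imaged on a CQ1 microscope at 37°C and 5% CO2, and CellPathfinder machine-learning gating sorted them into Hoechst high-intensity objects or normal cells, with normal cells further split into healthy, pyknosed or fragmented nuclei and pyknosed cells into mitotic or apoptotic. Tubulin, mitochondrial-mass and membrane-permeability phenotypes are given as per cents of cells with healthy nuclei.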
# [1] = 12 h, 1 µM, compound concentration 1 uM, replicate 1
# [2] = 12 h, 1 µM, compound concentration 1 uM, replicate 2
# [3] = 12 h, 10 µM, compound concentration 10 uM, replicate 1
# [4] = 12 h, 10 µM, compound concentration 10 uM, replicate 2
# [5] = 24 h, 1 µM, compound concentration 1 uM, replicate 1
# [6] = 24 h, 1 µM, compound concentration 1 uM, replicate 2
# [7] = 24 h, 10 µM, compound concentration 10 uM, replicate 1
# [8] = 24 h, 10 µM, compound concentration 10 uM, replicate 2
# [9] = 48 h, 1 µM, compound concentration 1 uM, replicate 1
# [10] = 48 h, 1 µM, compound concentration 1 uM, replicate 2
# [11] = 48 h, 10 µM, compound concentration 10 uM, replicate 1
# [12] = 48 h, 10 µM, compound concentration 10 uM, replicate 2
smiles,measurement,setting,value
Cc1ccc(F)cc1C(=O)Nc1ccc(C(=O)N2Cc3cccn3Cc3ccccc32)c(Cl)c1 [LIXIVAPTAN],Population Apoptotic (%),[1],36%
same,Population Fragmented Nuclei (%),[1],5%
same,Population Healthy Nuclei (%),[1],83%
same,Population Hoechst High Intensity Objects (%),[1],7%
same,Population Membrane Permeable-Phenotype (%),[1],0%
same,Population Mitochondria Different-Phenotype (%),[1],45%
same,Population Mitotic Cells (%),[1],63%
same,Population Normal (%),[1],92%
same,Population Pyknosed Nuclei (%),[1],10%
same,Population Tubulin-Different-Phenotype (%),[1],38%
same,Total Cell Count,[1],486
same,Population Apoptotic (%),[2],40%
same,Population Fragmented Nuclei (%),[2],6%
same,Population Healthy Nuclei (%),[2],74%
same,Population Hoechst High Intensity Objects (%),[2],5%
same,Population Mitochondria Different-Phenotype (%),[2],57%
same,Population Mitotic Cells (%),[2],60%
same,Population Normal (%),[2],94%
same,Population Pyknosed Nuclei (%),[2],19%
same,Population Tubulin-Different-Phenotype (%),[2],32%
same,Total Cell Count,[2],335
same,Population Apoptotic (%),[3],46%
same,Population Fragmented Nuclei (%),[3],6%
same,Population Healthy Nuclei (%),[3],70%
same,Population Hoechst High Intensity Objects (%),[3],10%
same,Population Membrane Permeable-Phenotype (%),[3],0%
same,Population Mitochondria Different-Phenotype (%),[3],75%
same,Population Mitotic Cells (%),[3],53%
same,Population Normal (%),[3],89%
same,Population Pyknosed Nuclei (%),[3],22%
same,Population Tubulin-Different-Phenotype (%),[3],78%
same,Total Cell Count,[3],339
same,Population Apoptotic (%),[4],50%
same,Population Healthy Nuclei (%),[4],67%
same,Population Hoechst High Intensity Objects (%),[4],6%
same,Population Membrane Permeable-Phenotype (%),[4],1%
same,Population Mitochondria Different-Phenotype (%),[4],81%
same,Population Mitotic Cells (%),[4],50%
same,Population Normal (%),[4],93%
same,Population Pyknosed Nuclei (%),[4],25%
same,Population Tubulin-Different-Phenotype (%),[4],67%
same,Total Cell Count,[4],357
same,Population Apoptotic (%),[5],30%
same,Population Fragmented Nuclei (%),[5],9%
same,Population Healthy Nuclei (%),[5],77%
same,Population Hoechst High Intensity Objects (%),[5],5%
same,Population Membrane Permeable-Phenotype (%),[5],0%
same,Population Mitochondria Different-Phenotype (%),[5],30%
same,Population Mitotic Cells (%),[5],69%
same,Population Normal (%),[5],94%
same,Population Pyknosed Nuclei (%),[5],13%
same,Population Tubulin-Different-Phenotype (%),[5],24%
same,Total Cell Count,[5],595
same,Population Apoptotic (%),[6],36%
same,Population Fragmented Nuclei (%),[6],10%
same,Population Healthy Nuclei (%),[6],76%
same,Population Hoechst High Intensity Objects (%),[6],7%
same,Population Mitochondria Different-Phenotype (%),[6],42%
same,Population Mitotic Cells (%),[6],63%
same,Population Normal (%),[6],92%
same,Population Tubulin-Different-Phenotype (%),[6],22%
same,Total Cell Count,[6],423
same,Population Apoptotic (%),[7],37%
same,Population Fragmented Nuclei (%),[7],5%
same,Population Healthy Nuclei (%),[7],69%
same,Population Hoechst High Intensity Objects (%),[7],7%
same,Population Membrane Permeable-Phenotype (%),[7],0%
same,Population Mitochondria Different-Phenotype (%),[7],74%
same,Population Mitotic Cells (%),[7],62%
same,Population Normal (%),[7],92%
same,Population Pyknosed Nuclei (%),[7],24%
same,Population Tubulin-Different-Phenotype (%),[7],71%
same,Total Cell Count,[7],392
same,Population Apoptotic (%),[8],58%
same,Population Fragmented Nuclei (%),[8],8%
same,Population Healthy Nuclei (%),[8],72%
same,Population Hoechst High Intensity Objects (%),[8],6%
same,Population Mitochondria Different-Phenotype (%),[8],78%
same,Population Mitotic Cells (%),[8],41%
same,Population Normal (%),[8],93%
same,Population Pyknosed Nuclei (%),[8],19%
same,Population Tubulin-Different-Phenotype (%),[8],69%
same,Total Cell Count,[8],401
same,Population Apoptotic (%),[9],22%
same,Population Fragmented Nuclei (%),[9],12%
same,Population Healthy Nuclei (%),[9],80%
same,Population Hoechst High Intensity Objects (%),[9],2%
same,Population Membrane Permeable-Phenotype (%),[9],0%
same,Population Mitochondria Different-Phenotype (%),[9],19%
same,Population Mitotic Cells (%),[9],77%
same,Population Normal (%),[9],97%
same,Population Pyknosed Nuclei (%),[9],6%
same,Population Tubulin-Different-Phenotype (%),[9],17%
same,Total Cell Count,[9],995
same,Population Apoptotic (%),[10],17%
same,Population Hoechst High Intensity Objects (%),[10],4%
same,Population Mitochondria Different-Phenotype (%),[10],24%
same,Population Mitotic Cells (%),[10],82%
same,Population Normal (%),[10],95%
same,Population Pyknosed Nuclei (%),[10],7%
same,Population Tubulin-Different-Phenotype (%),[10],21%
same,Total Cell Count,[10],643
same,Population Apoptotic (%),[11],43%
same,Population Fragmented Nuclei (%),[11],9%
same,Population Healthy Nuclei (%),[11],74%
same,Population Hoechst High Intensity Objects (%),[11],7%
same,Population Membrane Permeable-Phenotype (%),[11],0%
same,Population Mitochondria Different-Phenotype (%),[11],72%
same,Population Mitotic Cells (%),[11],56%
same,Population Normal (%),[11],92%
same,Population Pyknosed Nuclei (%),[11],16%
same,Population Tubulin-Different-Phenotype (%),[11],69%
same,Total Cell Count,[11],489
same,Population Apoptotic (%),[12],46%
same,Population Fragmented Nuclei (%),[12],11%
same,Population Hoechst High Intensity Objects (%),[12],8%
same,Population Mitochondria Different-Phenotype (%),[12],71%
same,Population Mitotic Cells (%),[12],53%
same,Population Normal (%),[12],91%
same,Population Pyknosed Nuclei (%),[12],14%
same,Population Tubulin-Different-Phenotype (%),[12],59%
same,Total Cell Count,[12],437
